We go through 3 compounds from PMC10883201 (Nature, 2023).

In brackets after ≈: the same amount, converted by molar mass.

Series [1] concerns Aspergillus fumigatus 91. Nature of the series: MIC assay. Type of series: cell-based.
In series [2] the test system is C. albicans SN250. The experiment in a line: Erg extraction experiment. The format is cell-based, Candida albicans. The conditions noted are these: C. albicans SN250, compound at 5 μM.
For series [3], the system named is SH-SY5Y neural cells. The experiment in a line: Cell viability assay. The format is cell-based, human. The conditions noted are these: up to highest concentration tested 50 μM. Put shortly: (§1)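 Cells grown in complete MEM with FBS, Pen-Strep and non-essential amino acids at 37 °C, 5% CO2. Trypsinized cells were adjusted to 5 × 10^5 cells ml−1, seeded at 10^4 cells per well, and held 3 h at 37 °C. Compound was then added at 0.5–50 μM final in 1% DMSO, with DMSO and puromycin controls, for 24 h. alamarBlue was read after 3 h (ex 537/em 585 nm). Triplicate; average of three experiments.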

A short description of series [4]: Renal toxicity in mice, 24 h post single IV dose. The format is in vivo, female CD-1 mice.
For series [5], the system named is HepG2 liver cells. Nature of the series: Cell viability assay. The format is cell-based, human. The conditions noted are these: up to highest concentration tested 50 μM. Put shortly:
as §1

For series [6], the system named is H9c2 myocardial cells. The experiment in a line: Cell viability assay. Type of series: cell-based, rat. The conditions noted are these: up to highest concentration tested 50 μM. Put shortly:
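Rat myocardial cells maintained in complete DMEM with FBS, Pen-Strep and non-essential amino acids, 37 °C, 5% CO2. After trypsinization, cells at 5 × 10^5 cells ml−1 were seeded at […] and rested 3 h. Compound was given at 0.5–50 μM final (1% DMSO) for 24 h, with DMSO and puromycin controls. alamarBlue was added 3 h, then fluorescence read at 537/585 nm. Triplicate; mean of three experiments.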

Series [7] is described as follows: ITC with Chol-containing large unilamellar vesicles. Type of series: binding. The conditions noted are these: ITC heat exchange.
The subject of series [8] is primary human renal proximal tubule epithelial cells. The experiment in a line: Cell viability assay. The format is cell-based. As to conditions: up to highest concentration tested 50 μM.
Series [9] concerns K562 cells. The experiment in a line: Cell viability assay. Type of series: cell-based, human. The conditions noted are these: up to highest concentration tested 50 μM. A digest of the protocol:
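Suspension cells grown in complete IMDM with FBS and Pen-Strep at 37 °C, 5% CO2. Without trypsinization, suspension was adjusted to 12.5 × 10^5 cells ml−1 and held 3 h at 37 °C before compound. Exposure was 0.5–50 μM final in 1% DMSO, with DMSO and puromycin controls, for 24 h. Viability was by alamarBlue fluorescence after 3 h (ex 537/em 585 nm). Triplicate; average of three experiments.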

The test system of series [10] is Candida krusei. Nature of the series: MIC assay. The format is cell-based.
Series [11] concerns human red blood cells. The experiment in a line: Red blood cell lysis / permeabilization. The format is cell-based. The conditions noted are these: up to highest concentration tested 500 μM.
Series [12] is described as follows: ITC with Erg-containing large unilamellar vesicles. Type of series: binding. As to conditions: ITC heat exchange.
A short description of series [13]: Solution stability in PBS buffer. The format is physicochemical. As to conditions: PBS buffer at pH 6.
The conditions of series [14]: ITC, Erg-containing LUVs; AmB–Erg binding data reported earlier; cited from earlier work. For orientation: ITC needs no label: the signal is the heat of the interaction.

Regarding `C[C@@H]1[C@H](O)[C@@H](C)/C=C/C=C/C=C/C=C/C=C/C=C/C=C/[C@H](O[C@@H]2O[C@H](C)[C@@H](O)[C@H](N)[C@H]2O)C[C@@H]2O[C@](O)(C[C@@H](O)C[C@@H](O)[C@H](O)CC[C@@H](O)C[C@@H](O)CC(=O)O[C@H]1C)C[C@H](O)[C@H]2C(=O)O` [C2′epiAmB], the MIC is above 32 µM in series [1] and 1 µM (≈ 0.924 µg/mL) in [10]. In addition, the “T50% (time required for 50% Erg extraction)” value in series [2] amounted to 2.75 h. The toxicity entry in series [3], in series [5], in series [6], in series [8], in series [9] and in [11] was “no toxicity” each time. Besides, the kidney injury biomarkers result in [4] (24 h after single IV 45 mg/kg dose) was “do not elevate kidney injury biomarkers”. Besides, the renal biomarkers result in [4] (doses of ≥45 mg kg^−1, single IV, 24 h, 1:2 deoxycholate formulation) is on record as “no elevation of renal biomarkers”. In addition, the Chol binding result in series [7] is listed as “no binding”. For the same compound, the Erg binding result in series [12] is reported as “retained, albeit diminished, capacity to bind Erg”.
`CC1C=CC=CC=CC=CC=CC=CC=CC(OC2CC(N)C(O)C(C)O2)CC2OC(O)(CC(O)CC(O)C(O)CCC(O)CC(O)CC(=O)OC(C)C(C)C1O)CC(O)C2C(=O)O` (stereo not shown) [C2′deOAmB]: the solution stability result in series [13] is on record as “unstable”.
On to `C[C@@H]1[C@H](O)[C@@H](C)/C=C/C=C/C=C/C=C/C=C/C=C/C=C/[C@H](O[C@@H]2O[C@H](C)[C@@H](O)[C@H](N)[C@@H]2O)C[C@@H]2O[C@](O)(C[C@@H](O)C[C@@H](O)[C@H](O)CC[C@@H](O)C[C@@H](O)CC(=O)O[C@H]1C)C[C@H](O)[C@H]2C(=O)O` [AmB, amphotericin B, reference compound], for which, in series [2], the “T50% (time required for 50% Erg extraction)” value is 0.92 h. The “ΔΔHErg (ΔHsterol – ΔHsterol-free)” value in series [14] is -42.4 ± 11.2 µcal.

Broadly, the MIC is the least concentration at which growth counts as inhibited. Read a high MIC as a need for much substance.
